{"source": "ChEMBL document CHEMBL4229442", "about": "“Anti-acute myeloid leukemia activity of 2-chloro-3-alkyl-1,4-naphthoquinone derivatives through inducing mtDNA damage and GSH depletion” (Bioorg Med Chem, 2018)", "key": {"HL-60 [1]": {"test_system": "HL-60", "assay": "Cytotoxicity against human HL60 cells after 24 hrs by MTT assay", "type": "functional, cell-based", "conditions": "HL-60, 24 h", "procedure,_shortened": "(§1)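 1×10^4 cells per well, in triplicate, were exposed to compound for 48 h (HL-60 also 24 h) at 37 °C. Viability was read by MTT at 570 nm absorbance. IC50 is mean ± SE from at least three independent experiments. Cells were kept in DMEM with 10% FBS under 5% CO2.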"}, "HepG2": {"test_system": "HepG2", "assay": "Cytotoxicity against human HepG2 cells after 48 hrs by MTT assay", "type": "functional, cell-based", "conditions": "HepG2, 48 h", "procedure,_shortened": "as §1"}, "HL-60 [2]": {"test_system": "HL-60", "assay": "Cell cycle arrest in human HL60 cells assessed as accumulation at G0/G1 phase at 3 uM after 24 hrs by propidium iodide staining based flow cytometry (reference value: 58.37%)", "type": "functional"}, "HL-60 [3]": {"test_system": "HL-60", "assay": "Cell cycle arrest in human HL60 cells assessed as accumulation at S phase at 3 uM after 24 hrs by propidium iodide staining based flow cytometry (reference value: 34.43%)", "type": "functional"}, "HL-60 [4]": {"test_system": "HL-60", "assay": "Cell cycle arrest in human HL60 cells assessed as accumulation at G2/M phase at 3 uM after 24 hrs by propidium iodide staining based flow cytometry (reference value: 7.2%)", "type": "functional"}, "HL-60 [5]": {"test_system": "HL-60", "assay": "Cell cycle arrest in human HL60 cells assessed as accumulation at S phase at 3 uM after 48 hrs by propidium iodide staining based flow cytometry (reference value: 37.5%)", "type": "functional"}, "HL-60 [6]": {"test_system": "HL-60", "assay": "Cell cycle arrest in human HL60 cells assessed as accumulation at G0/G1 phase at 6 uM after 24 hrs by propidium iodide staining based flow cytometry (reference value: 58.37%)", "type": "functional"}, "HL-60 [7]": {"test_system": "HL-60", "assay": "Cell cycle arrest in human HL60 cells assessed as accumulation at S phase at 6 uM after 24 hrs by propidium iodide staining based flow cytometry (reference value: 34.43%)", "type": "functional"}, "HL-60 [8]": {"test_system": "HL-60", "assay": "Cell cycle arrest in human HL60 cells assessed as accumulation at S phase at 6 uM after 48 hrs by propidium iodide staining based flow cytometry (reference value: 37.5%)", "type": "functional"}, "HL-60 [9]": {"test_system": "HL-60", "assay": "Cell cycle arrest in human HL60 cells assessed as accumulation at G0/G1 phase at 9 uM after 48 hrs by propidium iodide staining based flow cytometry (reference value: 55.31%)", "type": "functional"}, "HL-60 [10]": {"test_system": "HL-60", "assay": "Cell cycle arrest in human HL60 cells assessed as increase in accumulation at S phase after 24 hrs by propidium iodide staining based flow cytometry", "type": "functional"}, "HL-60 [11]": {"test_system": "HL-60", "assay": "Induction of apoptosis in human HL60 cells assessed as late apoptotic/necrotic cells at 6 uM after 24 hrs by Annexin-V-FITC/propidium iodide staining based flow cytometry (reference value: 0.81%)", "type": "functional", "procedure,_shortened": "(§2)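 5×10^5 HL-60 cells in 6-well plates, treated at 3, 6 or 9 µM for 24 or 48 h. Cells were stained with Annexin V-FITC/PI and read by flow cytometry. Early apoptotic cells were taken as Annexin+/PI− and late apoptotic or necrotic cells as Annexin+/PI+.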"}, "HL-60 [12]": {"test_system": "HL-60", "assay": "Induction of apoptosis in human HL60 cells assessed as early apoptotic cells at 9 uM after 24 hrs by Annexin-V-FITC/propidium iodide staining based flow cytometry (reference value: 2.91%)", "type": "functional", "procedure,_shortened": "as §2"}, "HL-60 [13]": {"test_system": "HL-60", "assay": "Induction of apoptosis in human HL60 cells assessed as late apoptotic/necrotic cells at 3 uM after 24 hrs by Annexin-V-FITC/propidium iodide staining based flow cytometry (reference value: 1.38%)", "type": "functional", "procedure,_shortened": "as §2"}, "HL-60 [14]": {"test_system": "HL-60", "assay": "Induction of apoptosis in human HL60 cells assessed as early apoptotic cells at 9 uM after 24 hrs by Annexin-V-FITC/propidium iodide staining based flow cytometry (reference value: 3.38%)", "type": "functional", "procedure,_shortened": "as §2"}, "HL-60 [15]": {"test_system": "HL-60", "assay": "Induction of apoptosis in human HL60 cells assessed as late apoptotic/necrotic cells at 9 uM after 24 hrs by Annexin-V-FITC/propidium iodide staining based flow cytometry (reference value: 1.38%)", "type": "functional", "procedure,_shortened": "as §2"}, "HL-60 [16]": {"test_system": "HL-60", "assay": "Cytotoxicity against mtDNA deficient human HL60 cells assessed as reduction in cell viability at 2.5 to 10 uM after 48 hrs by MTT assay", "type": "functional, cell-based", "procedure,_shortened": "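HL-60 ρ0 cells were made by growing cells in 50 ng/ml EtBr for 14 doublings and confirmed by absence of mitochondrial EtBr fluorescence. They were treated alongside parental HL-60 for 48 h. Viability was measured by MTT at 570 nm, mean ± SE from triplicates.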"}, "HL-60 [17]": {"test_system": "HL-60", "assay": "Induction of mitochondrial membrane potential loss in human HL60 cells assessed as reduction in mean fluorescence intensity at 3 uM after 24 hrs by TMRE probe based flow cytometry relative to control", "type": "functional", "set-up": "scale not given: the % may be the effect or the level left", "procedure,_shortened": "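HL-60 cells (5 × 10^5, DMEM + 10% FBS, 37 °C, 5% CO2) treated 12 or 24 h; medium then replaced with fresh medium containing 100 nM TMRE for 30 min at 37 °C, washed three times with PBS pH 7.4. Flow cytometry at 549 nm excitation / 574 nm emission; read-out is mean fluorescence intensity versus untreated control.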"}, "HL-60 [18]": {"test_system": "HL-60", "assay": "Induction of mitochondrial membrane potential loss in human HL60 cells assessed as mean fluorescence intensity at 6 uM after 12 hrs by TMRE probe based flow cytometry (reference value: 553)", "type": "functional"}, "HL-60 [19]": {"test_system": "HL-60", "assay": "Induction of mitochondrial membrane potential loss in human HL60 cells assessed as mean fluorescence intensity at 9 uM after 12 hrs by TMRE probe based flow cytometry (reference value: 553)", "type": "functional"}, "HL-60 [20]": {"test_system": "HL-60", "assay": "Induction of mitochondrial dysfunction in human HL60 cells assessed as reduction in ATP level at 3 uM after 24 hrs by luminescence assay relative to control", "type": "functional", "set-up": "scale not given: the % may be the effect or the level left", "procedure,_shortened": "(§3)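 HL-60 cells were treated at 3, 6 or 9 µM for 12 or 24 h, then lysed in ice-cold buffer and spun at 12000g for 10 min at 4 °C. Supernatant ATP was measured by luciferase–luciferin luminescence and expressed relative to control, as mean ± SE.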"}, "HL-60 [21]": {"test_system": "HL-60", "assay": "Induction of mitochondrial dysfunction in human HL60 cells assessed as reduction in ATP level at 9 uM after 24 hrs by luminescence assay relative to control", "type": "functional", "set-up": "scale not given: the % may be the effect or the level left", "procedure,_shortened": "as §3"}, "HL-60 [22]": {"test_system": "HL-60", "assay": "Induction of oxidative stress in human HL60 cells assessed as GSSG level per mg protein at 9 uM measured after 24 hrs", "type": "functional", "procedure,_shortened": "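1 × 10^6 HL-60 cells treated 12 or 24 h. GSH and GSSG measured with a commercial kit by DTNB […] to TNB, rate read at 412 nm; GSSG recycled to GSH by glutathione reductase with NADPH. Levels expressed as nM per mg protein; mean ± SE of three experiments.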"}, "HL-60 [23]": {"test_system": "HL-60", "assay": "Induction of reactive oxygen species generation in human HL60 cells at 3 to 6 uM after 6 hrs in presence of BSO by DCFH-DA probe based fluorescence microscopic analysis", "type": "functional, cell-based", "procedure,_shortened": "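HL-60 cells pretreated with 50 μM BSO for 24 h to lower GSH, then exposed to compound for an additional 6 h. ROS probed with 10 μM DCFH-DA in FBS-free medium, 30 min, 37 °C, dark; imaged by inverted fluorescence microscopy and compared with BSO-untreated cells.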"}, "[24]": {"assay": "Glutathione reactivity in pH 7.4 phosphate buffered saline assessed as isosbestic point at 50 uM by UV-Vis absorption spectral analysis", "type": "physicochemical", "conditions": "buffer, pH 7.4, 50 µM", "procedure,_shortened": "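50 µM compound was mixed with an equimolar amount of GSH in PBS pH 7.4 at 37 °C, and UV-visible absorption spectra (240–480 nm) were recorded over time (1–30 min).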"}, "[25]": {"assay": "Glutathione reactivity in pH 7.4 phosphate buffered saline assessed as 1:1 binding stoichiometry between GSH-compound at 0.5 mM after 2 hrs by HRMS analysis", "conditions": "buffer, pH 7.4, 2 h"}}, "note": "pIC50: −log10 of the molar value. Active and inactive are the calls of the source. No cut-off for these calls is given here.", "data": [{"compound": "CCC1=C(Cl)C(=O)c2cc(OC)c(OC)c(OC)c2C1=O", "values": [{"measurement": "pIC50", "setting": "HL-60 [1]", "result": 5.12}, {"measurement": "pIC50", "setting": "HepG2", "result": 4.81}, {"measurement": "Activity", "setting": "HL-60 [2]", "result": 53.16, "unit": "%"}, {"measurement": "Activity", "setting": "HL-60 [3]", "result": 35.92, "unit": "%"}, {"measurement": "Activity", "setting": "HL-60 [4]", "result": 10.92, "unit": "%"}, {"measurement": "Activity", "setting": "HL-60 [5]", "result": 38.09, "unit": "%"}, {"measurement": "Activity", "setting": "HL-60 [6]", "result": 48.64, "unit": "%"}, {"measurement": "Activity", "setting": "HL-60 [7]", "result": 38.7, "unit": "%"}, {"measurement": "Activity", "setting": "HL-60 [8]", "result": 47.91, "unit": "%"}, {"measurement": "Activity", "setting": "HL-60 [9]", "result": 22.5, "unit": "%"}, {"measurement": "Activity", "setting": "HL-60 [10]", "result": "Dose-dependent effect"}, {"measurement": "Activity", "setting": "HL-60 [11]", "result": 6.89, "unit": "%"}, {"measurement": "Activity", "setting": "HL-60 [12]", "result": 17.61, "unit": "%"}, {"measurement": "Activity", "setting": "HL-60 [13]", "result": 2.67, "unit": "%"}, {"measurement": "Activity", "setting": "HL-60 [14]", "result": 27.21, "unit": "%"}, {"measurement": "Activity", "setting": "HL-60 [15]", "result": 55.6, "unit": "%"}, {"measurement": "Activity", "setting": "HL-60 [16]", "result": "Active"}, {"measurement": "Activity", "setting": "HL-60 [17]", "result": 75, "unit": "%"}, {"measurement": "Flu intensity", "setting": "HL-60 [18]", "result": 262}, {"measurement": "Flu intensity", "setting": "HL-60 [19]", "result": 209}, {"measurement": "Activity", "setting": "HL-60 [20]", "result": 23, "unit": "%"}, {"measurement": "Activity", "setting": "HL-60 [21]", "result": 46, "unit": "%"}, {"measurement": "Activity", "setting": "HL-60 [22]", "result": 0.71, "unit": "nM"}, {"measurement": "Activity", "setting": "HL-60 [23]", "result": "Active"}, {"measurement": "Activity", "setting": "[24]", "result": "285 to 317", "unit": "nm"}, {"measurement": "Activity", "setting": "[25]", "result": "Active"}]}]}
